We go through one compound from ChEMBL document CHEMBL4145582, “Cytotoxic and Antibacterial Eremophilane Sesquiterpenes from the Marine-Derived Fungus Cochliobolus lunatus SCSIO41401” (J Nat Prod, 2018).

Assay [1] concerns ACHN. As to the kind of experiment: Induction of apoptosis in human ACHN cells assessed as viable cells at 4 uM after 48 hrs by Annexin V-FITC/propidium iodide staining based flow cytometric method (reference value: 100%). Conditions: read-out: Activity. The assay is classed as functional. Summed up: (§1)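 ACHN cells are treated at 1, 2 and 4 μM for 24, 48 and 72 h. Cells are then double-stained with annexin V-FITC and propidium iodide and analysed by flow cytometry. Early apoptotic, late apoptotic, necrotic and viable fractions are quantified.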

For assay [2], the system named is ACHN. In words: Induction of apoptosis in human ACHN cells assessed as late apoptotic cells at 1 uM after 24 hrs by Annexin V-FITC/propidium iodide staining based flow cytometric method (reference value: 0%). The class given is functional. Summed up:
as §1
Background: A flow cytometer gives signals particle by particle.

Assay [3] relates to SGC-7901. As to the kind of experiment: Cytotoxicity against human SGC7901 cells after 6 days by MTT assay. The assay is classed as functional, cell-based. Particulars: SGC-7901, 144 h. Summed up:
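HepG-2 and SGC7901 cells; growth inhibition read by MTT method, with 5-fluorouracil as positive control.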

For assay [4], the system named is ACHN. As to the kind of experiment: Induction of apoptosis in human ACHN cells assessed as viable cells at 2 uM after 24 hrs by Annexin V-FITC/propidium iodide staining based flow cytometric method (reference value: 100%). The class given is functional. Particulars: read-out: Activity. Put shortly: as §1
In assay [5] the test system is ACHN. In words: Induction of apoptosis in human ACHN cells assessed as late apoptotic cells at 4 uM after 24 hrs by Annexin V-FITC/propidium iodide staining based flow cytometric method (reference value: 0%). The assay is classed as functional. Summed up:
as §1

For assay [6], the system named is ACHN. As to the kind of experiment: Induction of apoptosis in human ACHN cells assessed as necrotic cells at 1 uM after 24 hrs by Annexin V-FITC/propidium iodide staining based flow cytometric method (reference value: 0%). The assay is classed as functional. Summed up: as §1
The subject of assay [7] is ACHN. As to the kind of experiment: Induction of apoptosis in human ACHN cells assessed as early apoptotic cells at 1 uM after 48 hrs by Annexin V-FITC/propidium iodide staining based flow cytometric method (reference value: 0%). The assay is classed as functional. Put shortly: as §1
The subject of assay [8] is ACHN. As to the kind of experiment: Induction of apoptosis in human ACHN cells assessed as necrotic cells at 4 uM after 72 hrs by Annexin V-FITC/propidium iodide staining based flow cytometric method (reference value: 0%). The class given is functional. Summed up: as §1
Assay [9] deals with ACHN. In words: Cell cycle arrest in human ACHN cells at 1 to 4 uM after 24 to 72 hrs by propidium iodide staining based flow cytometric method. The class given is functional.
Assay [10] relates to ACHN. In words: Induction of apoptosis in human ACHN cells assessed as early apoptotic cells at 4 uM after 48 hrs by Annexin V-FITC/propidium iodide staining based flow cytometric method (reference value: 0%). The class given is functional. Summed up:
as §1

For assay [11], the system named is ACHN. In words: Induction of apoptosis in human ACHN cells assessed as late apoptotic cells at 2 uM after 48 hrs by Annexin V-FITC/propidium iodide staining based flow cytometric method (reference value: 0%). The assay is classed as functional. Put shortly: as §1
Assay [12] concerns ACHN. As to the kind of experiment: Induction of apoptosis in human ACHN cells assessed as viable cells at 1 uM after 48 hrs by Annexin V-FITC/propidium iodide staining based flow cytometric method (reference value: 100%). The assay is classed as functional. Conditions: read-out: Activity. Summed up: as §1
Assay [13] relates to Erysipelothrix rhusiopathiae. As to the kind of experiment: Antimicrobial activity against Erysipelothrix rhusiopathiae ATCC 19414 after 24 hrs by serial dilution method. The class given is functional. Conditions: ATCC 19414, 24 h. Put shortly: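 Serial broth dilution in 96-well microtiter plates. Compounds and controls are dissolved in DMSO as stock. Bacteria are grown overnight at 37 °C, then diluted to 10^6 cfu/mL. E. coli and S. aureus are grown in Luria–Bertani broth. P. multocida and E. rhusiopathiae are grown in trypticase soy broth with 10% calf serum. Plates are incubated at 37 °C for 24 h and read at 630 nm.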

Calls of active or inactive are those of the source. Bounds are passed on as bounds.

On to `C=C(/C=N/O)[C@]1(OC)C[C@@]2(C)C(=CC1=O)C=C[C@H](OC(=O)/C=C/C(C)=C/[C@@H](C)CC)[C@@H]2C`, for which the viability at 4 µM in assay [1] was determined as 50%. The Activity was 0.7% in assay [2]; 1.1% in [5]; 5.5% in [6]; 1.3% in assay [7]; 0.8% in [8]; 19.2% in assay [10]. In assay [11], the Activity worked out at 1.3%. Also, the IC50 in assay [3] turned out to be 17 µM. The viability at 2 µM in assay [4] came out at 91.4%. Moreover, the outcome in assay [9] was inactive. Besides, in [12], the viability at 1 µM is 91.4%. The compound also yielded an MIC in assay [13] of more than 100 µg/mL.

A word on the IC50: it is the concentration that gives 50% inhibition. Read a high IC50 as weaker potency in that assay. By MIC is commonly meant the smallest concentration in the dilution series that meets the test's criterion for growth inhibition. Read a low MIC as greater potency.
